Activity calls are given as the source filed them. The calls are words filed in the database; no cut-off is given here.

Data set [1] concerns the target T1, Toll-like receptor 8 (Homo sapiens) (UniProt Q9NR97).
T1 sequence (whole entry): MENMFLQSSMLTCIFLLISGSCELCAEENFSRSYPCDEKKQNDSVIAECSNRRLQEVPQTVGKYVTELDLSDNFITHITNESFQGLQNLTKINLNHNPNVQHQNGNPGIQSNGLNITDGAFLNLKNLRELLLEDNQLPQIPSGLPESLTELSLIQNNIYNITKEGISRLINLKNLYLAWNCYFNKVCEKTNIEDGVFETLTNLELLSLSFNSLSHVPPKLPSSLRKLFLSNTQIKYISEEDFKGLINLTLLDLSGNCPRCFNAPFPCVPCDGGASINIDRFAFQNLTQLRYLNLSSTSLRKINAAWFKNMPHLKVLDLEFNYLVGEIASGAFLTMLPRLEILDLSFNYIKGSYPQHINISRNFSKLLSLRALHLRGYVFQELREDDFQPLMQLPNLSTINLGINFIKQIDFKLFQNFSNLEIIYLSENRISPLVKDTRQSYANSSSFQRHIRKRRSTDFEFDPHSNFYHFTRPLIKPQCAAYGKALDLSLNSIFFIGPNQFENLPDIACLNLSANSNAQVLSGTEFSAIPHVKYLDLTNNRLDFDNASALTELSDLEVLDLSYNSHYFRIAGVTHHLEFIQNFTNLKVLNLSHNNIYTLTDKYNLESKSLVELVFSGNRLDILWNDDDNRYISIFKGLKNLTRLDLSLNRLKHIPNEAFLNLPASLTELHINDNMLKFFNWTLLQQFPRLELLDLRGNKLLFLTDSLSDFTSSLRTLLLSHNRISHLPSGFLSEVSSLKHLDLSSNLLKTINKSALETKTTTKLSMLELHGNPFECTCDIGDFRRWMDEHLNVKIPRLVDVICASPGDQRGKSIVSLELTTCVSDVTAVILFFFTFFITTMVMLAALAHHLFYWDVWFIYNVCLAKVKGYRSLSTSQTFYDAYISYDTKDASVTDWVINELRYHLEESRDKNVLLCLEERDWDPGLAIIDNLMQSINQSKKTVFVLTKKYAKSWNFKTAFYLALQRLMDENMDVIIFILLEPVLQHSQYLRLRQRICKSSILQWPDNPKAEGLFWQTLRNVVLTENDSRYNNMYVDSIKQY
Nature of the data set: Agonist activity at human TLR8 expressed in HEK293 cells assessed as induction of receptor activation incubated for 6 hrs by NF-kappaB-luciferase reporter gene assay. In kind it is cell-based. For orientation: In a reporter assay the amount or activity of a reporter protein is the signal.

Data set [2] in a line: Cytotoxicity against HEK293 cells assessed as reduction in cell viability after 6 hrs by ATP lite assay. Type of data set: cell-based. To be noted: human.
For another data set, the system named is Liver. Put plainly: Effect on cytokine profile in C57BL/6J mouse liver assessed as IL-12p70 levels at 30 mg/kg, po by multiplex assay (reference value: 5 pg/g). In kind it is functional. Summed up:
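Single oral gavage in 20% HP-β-CD to healthy C57BL/6 mice, groups of 15 at 0.3, 1, 3, 10 or 30 mg/kg. Three mice per group sacrificed at 0.5, 1, 2, 4 or 7 h. Plasma and liver cytokines by multiplex, maximum level reported, rounded to nearest multiple of 5.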

For a further data set, the system named is Plasma. Nature of the data set: Proinflammatory activity in C57BL/6J mouse plasma assessed as IL-6 levels at 3 mg/kg, po by multiplex assay (reference value: 505 pg/ml). In kind it is functional.
Data set [3] is described as follows: AUC (0 to last) in cynomolgus monkey plasma at 3 mg/kg, po by LC-MS analysis. Details: dose 3 mg/kg, time 0 - last, route oral. In kind it is ADME, organism-based, Macaca fascicularis. Summed up: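 Healthy cynomolgus monkeys received single oral doses of 1, 3, 9 and 30 mg/kg, with a 2-week wash-out between doses. Systemic compound concentrations were measured by LC–MS at 0.25, 0.5, 1, 2, 4, 8 and 24 h postdose.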

In data set [4] the test system is Cynomolgus monkey. Nature of the data set: Activation of monocytes in cynomolgus monkey plasma assessed as upregulation of IL1Ra levels at 3 mg/kg, po after 24 hrs by Luminex assay (reference value: 320 pg/ml). In kind it is functional, Macaca fascicularis.
Data set [5] deals with Cynomolgus monkey. Put plainly: Anti-inflammatory activity in cynomolgus monkey plasma assessed as IL-10 levels at 9 mg/kg, po after 24 hrs by Luminex assay (reference value: 195 pg/ml). In kind it is functional, Macaca fascicularis.
The subject of data set [6] is Cynomolgus monkey. Put plainly: Toxicity in cynomolgus monkey assessed as change in body temperature up to 30 mg/kg, po. Type of data set: organism-based, Macaca fascicularis. To be noted: in vivo.
For data set [7], the target named is TLR7 and TLR8 (Homo sapiens) (UniProt Q9NYK1+Q9NR97). Put plainly: Agonist activity at TLR7/8 in human PBMCs co-cultured with primary human hepatocytes infected with HBV genotype C for 12 days assessed as increase in GROalpha levels up to 5 uM measured after 42 days.

Turning to `CCC[C@@H](CCO)Nc1nc(N)nc2c(F)cccc12`, in data set [1], the MEC is 0.16 µM. In data set [2], the CC50 at 6 h is > 24 µM. The Activity is 2340 pg/g in the data set with Liver; 4970 pg/mL in the data set on Plasma; 2020 pg/mL in the data set with Cynomolgus monkey [4]; 3785 pg/mL in the data set on Cynomolgus monkey [5]; “Non-Toxic” in the data set with Cynomolgus monkey [6]. Moreover, the AUC(0-t) in data set [3] came out at 383 ng·h/mL. The outcome in data set [7] was Active.

In general, CC50 refers to the concentration that lowers cell viability or growth by half. A word on the AUC(0-t): it is exposure summed from dosing to a finite time, without extrapolation to infinity.

The values are drawn from ChEMBL document CHEMBL4130635, “2,4-Diaminoquinazolines as Dual Toll-like Receptor (TLR) 7/8 Modulators for the Treatment of Hepatitis B Virus” (J Med Chem, 2018).
